Bioassay records as filed in PubChem BioAssay.
ABHD5-PLIN5 inh = blocks binding of human ABHD5 to perilipin-5. Q00G26+Q8WTS1. Split G. princeps luciferase complementation, luminescence, 4 h. inhibition, % at 4 µM. actives 0.78% (n = 360,000). AID 602281;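 active = inhibition above the mean inhibition across every tested compound plus 3 SD, cut at about 22% in these data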
Target sequence (Q00G26 whole entry, looked up): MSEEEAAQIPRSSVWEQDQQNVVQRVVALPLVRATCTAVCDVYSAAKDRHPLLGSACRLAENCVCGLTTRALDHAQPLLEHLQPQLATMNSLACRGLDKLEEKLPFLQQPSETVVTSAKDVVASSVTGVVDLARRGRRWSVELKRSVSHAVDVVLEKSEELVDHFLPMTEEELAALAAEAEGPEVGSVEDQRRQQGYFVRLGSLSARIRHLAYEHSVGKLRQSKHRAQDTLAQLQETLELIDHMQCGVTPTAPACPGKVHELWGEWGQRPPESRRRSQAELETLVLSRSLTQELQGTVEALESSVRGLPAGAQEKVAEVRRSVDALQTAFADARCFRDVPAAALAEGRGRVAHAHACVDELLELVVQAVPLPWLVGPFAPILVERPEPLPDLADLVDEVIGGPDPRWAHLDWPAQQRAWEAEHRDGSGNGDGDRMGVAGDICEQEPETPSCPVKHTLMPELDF
Target sequence (Q8WTS1 whole entry, looked up): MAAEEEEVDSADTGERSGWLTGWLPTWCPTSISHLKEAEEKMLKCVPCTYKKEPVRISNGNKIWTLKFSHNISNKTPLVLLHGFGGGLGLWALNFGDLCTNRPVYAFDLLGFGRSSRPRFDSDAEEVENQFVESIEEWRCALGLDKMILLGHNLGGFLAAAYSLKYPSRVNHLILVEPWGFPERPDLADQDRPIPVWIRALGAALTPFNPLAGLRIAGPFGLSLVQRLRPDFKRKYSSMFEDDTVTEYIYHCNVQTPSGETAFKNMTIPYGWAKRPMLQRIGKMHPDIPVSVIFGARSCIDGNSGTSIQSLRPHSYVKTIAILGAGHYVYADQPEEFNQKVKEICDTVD
core dimer inh = blocks dimerization of HCV core protein; TR-FRET GST/Flag-core106 dimerization, 1536-well; actives 0.33% (n = 300,000); inhibition, % at 5 µM;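 active = inhibition above the mean of all tested compounds plus 3 SD, set per screening campaign, cut at about 45% in these data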
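System: GST-tagged and Flag-tagged HCV core protein residues 1-106 / Input: core106 proteins, GST 13.5 nM and Flag 17 nM / Buffer or medium: KF-containing HEPES buffer, pH 7.45, DTT, CHAPS, BSA / Probe or stimulus: Eu-anti-GST and XL665-anti-Flag labelled anti-tag antibodies / Schedule: 4 h, 22.5 °C incubation / Technique: TR-FRET 671 and 617 nm emission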
NS3 helicase inh = HCV NS3 helicase inhibition; inhibition, % at 10.9 µM; AID 1800; actives 0.56% (n = 290,000); NS3 helicase DNA unwinding, Cy5 molecular beacon fluorescence;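 active = inhibition above the mean of all tested compounds plus 3 SD, set per campaign, cut at about 35% in these data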
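Assay system: hepatitis C virus NS3 helicase domain fragment enzyme. Also added: annealed dual-labelled DNA beacon duplex, ATP-started. Timing: 1 h reaction at 25 °C, ATP-initiated. Technique: Cy5 fluorescence at 0 and 60 min, beacon hairpin quenching. Evaluation: % inhibition of unwinding. Replication: one well per compound.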
APOBEC3G inh = APOBEC3G (human) deaminase inhibition. AID 493012. recombinant A3G, ssDNA deamination FAM/TAMRA fluorescence. inhibition, % at 20 µM. actives 0.28% (n = 330,000);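 active = inhibition of at least 40% at 20 µM, with no more than 30% in the related APOBEC3A deaminase screen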
PRMT1 FP inh = blocks human protein arginine methyltransferase 1; actives 1.3% (n = 370,000); inhibition, % at 2.79 µM; recombinant PRMT1, activity-based probe fluorescence polarization; Q99873;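 active = inhibition above about 21% made by adding two undisclosed values, limit read from the data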
APOBEC3A inh = inhibitors of human APOBEC3A DNA deaminase; P31941; recombinant A3A, FAM/TAMRA ssDNA deamination fluorescence; inhibition, % at 20 µM; actives 0.41% (n = 330,000); AID 493011;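 active = at least 40% inhibition at 20 µM here, with at most 30% in a related deaminase screen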
ABHD5-PLIN5 conf = ABHD5-PLIN5 interaction inhibition, confirmed. shares compounds with ABHD5-PLIN5 inh. biochemical ABHD5-PLIN5 interaction, luminescence. inhibition, % at 4 µM. actives 67% (n = 2,200). AID 651612; in the data active = inhibition above about 23%
HNF4 split-luc = active in HNF4 split-luciferase counter-screen for ABHD5-PLIN5 inhibitors; shares compounds with ABHD5-PLIN5 inh; HNF4 dimerization, luminescence, biochemical; actives 77% (n = 2,200); inhibition, % at 4 µM;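 active = mean inhibition across replicate wells exceeding the computed hit threshold, cut at about 13% in these data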;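 also: light from luciferase halves that rejoin when HNF4 fusion proteins dimerize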
Hits are given with their value; i = inactive; nt = not tested or not shown. Only some compounds are listed: those with a hit (about 2.9% of all), similar ones and a draw of the others.

SMILES	ABHD5-PLIN5 inh	core dimer inh	NS3 helicase inh	APOBEC3G inh	PRMT1 FP inh	APOBEC3A inh	ABHD5-PLIN5 conf	HNF4 split-luc
CCOC(=O)C(=Cc1ccc(-n2cncn2)cc1)C(=O)OCC	43	i	i	i	i	i	81	94
CCOC(=O)CC[C@H]1CC[C@]2(CCCN(C(=O)c3ccc4ccccc4n3)C2)O1	nt	nt	nt	nt	i	nt	nt	nt
CCN(CC)C(=O)[C@H]1C[C@@H]2[C@H](C[C@@H](c3ccccc3)[C@H]1C)N(c1ccc(F)cc1)C(=O)N2C/C=C(\C)CCC=C(C)C	nt	nt	nt	nt	i	nt	nt	nt
C[C@H](CO)N1C[C@H](C)[C@@H](CN(C)Cc2ccc(C(=O)Nc3ccccc3N)cc2)Oc2c(NC(=O)C3CCCCC3)cccc2C1=O	72	nt	nt	i	i	i	i	i
Cc1ccc(/C=C/C(=O)c2nc3ccccc3[nH]2)cc1	69	i	i	i	i	i	90	85
NC(=O)CCN1CCN(CCOC2Cc3cc(Cl)ccc3Sc3ccccc32)CC1 (centres undefined)	25	i	i	i	i	i	22	i
COc1nc(=O)n(C2C=CC(=O)O2)cc1F (centres undefined)	41	nt	nt	nt	i	nt	52	34
OC(COCC1COc2ccccc2O1)CN1CCN(c2ccccc2)CC1 (centres undefined)	i	i	i	i	i	i	nt	nt
O=C1Cc2ccccc2Sc2ccccc21	39	i	i	i	i	i	i	12
CCc1nc2ccc(C(=O)NCc3ccc(OC)cc3)cn2c1N(C)CCC(C)C	i	nt	nt	nt	i	nt	nt	nt
O=C(NCCO)Nc1ccc2nsnc2c1	i	i	i	i	i	i	nt	nt
O=C(CNC(=O)OCc1ccccc1)NCC(=O)Oc1ccc([N+](=O)[O-])cc1	i	nt	nt	nt	i	nt	nt	nt
CCCCC(=O)Nc1cccc(C(=O)Nc2ccccc2C(=O)O)c1	95	i	i	i	i	i	i	i
Cc1ccccc1C(=O)NCC(=O)OC(C)C(=O)NCc1ccco1 (centres undefined)	25.3	i	nt	i	i	i	i	i
O=C1OC(c2ccc(F)cc2)CC1CN1CCOCC1 (centres undefined)	i	nt	nt	nt	i	nt	nt	nt
O=C1c2cccc3cccc(c23)C(=O)N1CC1CCN(CC(O)COc2ccc3ccccc3c2)CC1 (centres undefined)	26.3	i	nt	i	i	i	i	i
CC1CCN(S(=O)(=O)c2ccc(NC(=O)Cn3nnc(-c4ccccc4F)n3)cc2)CC1	26	i	i	i	i	i	41	i
COc1ccc(/C=C2\CCC/C(=C\c3ccc(OC)c(OC)c3OC)C2=O)c(OC)c1OC	38	nt	i	i	i	i	i	16
O=C(/C=C\c1ccccc1OC(=O)c1ccccc1F)c1cc2ccccc2o1	70	i	i	i	i	i	100	98
CC(=O)Nc1ccc(S(=O)(=O)NCC(=O)NNC(=O)COc2c(C)cccc2C)cc1	i	nt	nt	i	i	i	nt	nt
CCCN1C(=O)SC(CC(=O)Nc2ccccc2)C1=O (centres undefined)	i	i	i	i	i	i	nt	nt
Cc1occc1-c1nnc(SCC(=O)NC2CCC(C)CC2)o1 (centres undefined)	i	nt	nt	i	i	i	nt	nt
CC(O)/C=C/c1ccc2ccccc2n1 (centres undefined)	23.5	i	i	i	i	i	23.4	26.1
CCCN1CCCCC(NC(=O)c2ccc(-c3ccccc3)cc2)C1=O (centres undefined)	nt	nt	nt	nt	i	nt	nt	nt
CCN(CC)c1ccc(/C=N/n2nnnc2N)c(O)c1	i	i	i	i	i	i	nt	nt
SMILES	ABHD5-PLIN5 inh	core dimer inh	NS3 helicase inh	APOBEC3G inh	PRMT1 FP inh	APOBEC3A inh	ABHD5-PLIN5 conf	HNF4 split-luc
COC(=O)c1[nH]c2c(c1C)C(=O)CC(c1ccccc1)C2 (centres undefined)	i	i	i	i	i	i	nt	nt
CC1(C)Cc2c(C#N)c(NC3CCCCC3)nc(-c3ccco3)c2CO1	34.2	i	i	i	nt	i	32.9	41.1
CS(=O)(=O)Nc1ccccc1-c1ccc2nccn2c1	i	nt	nt	nt	i	nt	nt	nt
CC1CCCCN1S(=O)(=O)c1cc2c(=O)nc3ccccn3c2cc1Cl (centres undefined)	nt	nt	nt	nt	i	nt	nt	nt
Cc1ccc2nc(-c3ccco3)c(Cc3ccccc3)n2c1	38.1	nt	nt	nt	i	nt	i	i
Cc1nnc(NC(=O)c2nc(S(=O)(=O)Cc3ccccc3)ncc2Cl)s1	33.8	i	i	i	i	i	70.6	51.2
Cc1nc2ccccc2c(N)c1C(=O)/C=C/c1ccccc1	34	i	i	i	i	i	41	37
Cc1cccc(OC(C)C(=O)Nc2ccc3c(c2)OCCO3)c1 (centres undefined)	i	nt	nt	nt	i	nt	nt	nt
O=C1C(Sc2ccccc2)=C[C@@]2(O)CC[C@@H](O)[C@]1(Sc1ccccc1)[C@H]2O	26	nt	nt	nt	i	nt	33	43
COc1cc(/C=C/C(=O)c2c(O)ccc3c(C)cc(=O)oc23)ccc1O	50.9	i	i	i	i	i	61.3	63.5
COCCCN1C(=O)C(CC(=O)NC(c2ccccc2)c2ccccc2)CC(C(=O)N(C(C)C)C(C)C)=C1C (centres undefined)	i	nt	nt	nt	i	nt	nt	nt
CC(=O)Nc1cc2c(c(Cl)c1Cl)-c1ccccc1C2=O	i	nt	nt	nt	i	nt	nt	nt
O=c1c(C(c2ccc(Br)cc2)c2c(O)nc3n(c2=O)CCCS3)c(O)nc2n1CCCS2	i	i	i	i	i	i	nt	nt
Fc1cccc(Cc2c(-c3ccco3)nc3ccc(Cl)cn23)c1	74.9	nt	nt	nt	nt	nt	i	52.5
O=C1/C(=C/c2ccccc2)Nc2ccccc21	i	i	i	i	i	i	nt	nt
BrC(=C\c1ccccc1)/C=N/n1cnnc1	38.0	nt	i	nt	i	nt	42.2	44.6
O=C(/C=C/c1cccc(Br)c1)c1ccc2c(c1)OCO2	33	i	i	i	i	i	74	63
Cc1ccc(N(C(=O)CNC(=O)c2ccco2)C(C(=O)NC2CCCC2)c2cccnc2)c(C)c1 (centres undefined)	i	i	i	i	i	i	nt	nt
O=C(/C=C/c1ccncc1)c1ccc2c(c1)OCCO2	60	i	i	i	i	i	78	74
CCN(C(=O)CSc1nccc(=O)[nH]1)C1CCCCC1	i	nt	nt	i	i	i	nt	nt
Cc1ccc(C2=C/C(=C/c3cccnc3)C(=O)O2)c(C)c1	i	i	i	i	i	i	nt	nt
Cc1ccc2[nH]c(=O)c(C(c3nnnn3CC3CCCO3)N3CCCc4ccccc43)cc2c1 (centres undefined)	i	i	i	i	i	i	nt	nt
NC(Cc1ccc(C(F)(F)F)cc1)c1csc(Nc2ccc(S(N)(=O)=O)cc2)n1 (centres undefined)	i	nt	nt	nt	i	nt	nt	nt
CCCCNC(=O)CC1SC(=NCC)N(CC)C1=O (centres undefined)	i	i	i	i	i	i	nt	nt
